Laboratory results as given in ChEMBL document CHEMBL1140065, “Potent cationic inhibitors of West Nile virus NS2B/NS3 protease with serum stability, cell permeability and antiviral activity” (J Med Chem, 2008).
Active and inactive are the calls of the source. No cut-off for these calls is given here. Starred links: 1 amine or outer side, 2 acyl side, 3 side chain; linkers in the order of their positions; H or OH if unused. Non-standard residues stand in square brackets, D forms with d. Residues, ends and D or L forms follow the SMILES beside them. *: point of attachment. Hydrocinnamoyl = O=C(CCc1ccccc1)*; hArg = N=C(N)NCCCC[C@H](N)C(=O)O; Cit = NC(=O)NCCC[C@H](N)C(=O)O; Orn = NCCC[C@H](N)C(=O)O; 2Abz = Nc1ccccc1C(=O)O; Cbz = O=C(OCc1ccccc1)*; PhAc = O=C(Cc1ccccc1)*; CO = O=C([*:1])[*:2]; NHBn = c1ccc(CN*)cc1; Bz = O=C(c1ccccc1)*

Key:
[1] = biological target: Genome polyprotein (West Nile virus, UniProt P06935); experiment: Inhibition of WNV recombinant NS2B-NS3 protease
[2] = biological target: Genome polyprotein (West Nile virus) (UniProt P06935); experiment: Inhibition of WNV recombinant NS2B-NS3 protease at 10 uM
Outline: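 Single-concentration screen at 10 µM inhibitor, scoring inhibition of recombinant WNV protease processing of the chromogenic tetrapeptide substrate Ac-LKKR-pNA.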

[3] = tested on: West Nile virus; experiment: Antiviral activity against WNV Kunjin infected african green monkey Vero cells assessed as reduction in plaque size at 12.5 uM measured at 48 hrs postinfection; format: functional, organism-based
Outline: (§1)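 Vero cells were seeded at 4 × 10^4 per well and grown to about 90% confluence, then washed with PBS and serum-free medium. Cells were coinfected with WNV Kunjin (moi 0.04) plus compound at 100 nM–200 µM for 2 h at 37 °C. Overlay was M199, 3% FBS, 1.2% carboxymethyl cellulose, 48 h. Plaques were immunostained with anti-NS1 antibody and read as infrared area; ten plaques averaged per well, duplicates, IC50 from dose-response.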

[4] = tested on: West Nile virus; experiment: Antiviral activity against WNV Kunjin infected african green monkey Vero cells assessed as reduction in plaque size measured at 48 hrs postinfection; format: functional, organism-based; outline: as §1
[5] = organism: Bos taurus; experiment: Inhibition of bovine trypsin at 1 uM
[6] = biological target: Coagulation factor X (Bos taurus) (UniProt P00743); experiment: Inhibition of bovine factor 10a at 1 uM
[7] = biological target: Plasminogen (Homo sapiens) (UniProt P00747); experiment: Inhibition of human plasmin at 1 uM
[8] = biological target: Urokinase-type plasminogen activator (Homo sapiens) (UniProt P00749); experiment: Inhibition of human urokinase at 1 uM
[9] = tested on: Vero; experiment: Cytotoxicity against african green monkey Vero cells upto 400 uM after 72 hrs by MTT assay; format: cell-based; conditions: chlorocebus sabaeus
Outline: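 MTT viability in Vero cells seeded at 4 × 10^4 per well and grown to about 90% confluence (~12 h). Fresh medium held compound at 5 nM–400 µM, with control medium ± DMSO. After 72 h, MTT was added for 3.5 h at 37 °C, then HCl/isopropanol for 4 h at RT. Absorbance was read at 550 nm; CC50 estimated; duplicates.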

Sequence of Genome polyprotein (West Nile virus) (P06935 whole entry): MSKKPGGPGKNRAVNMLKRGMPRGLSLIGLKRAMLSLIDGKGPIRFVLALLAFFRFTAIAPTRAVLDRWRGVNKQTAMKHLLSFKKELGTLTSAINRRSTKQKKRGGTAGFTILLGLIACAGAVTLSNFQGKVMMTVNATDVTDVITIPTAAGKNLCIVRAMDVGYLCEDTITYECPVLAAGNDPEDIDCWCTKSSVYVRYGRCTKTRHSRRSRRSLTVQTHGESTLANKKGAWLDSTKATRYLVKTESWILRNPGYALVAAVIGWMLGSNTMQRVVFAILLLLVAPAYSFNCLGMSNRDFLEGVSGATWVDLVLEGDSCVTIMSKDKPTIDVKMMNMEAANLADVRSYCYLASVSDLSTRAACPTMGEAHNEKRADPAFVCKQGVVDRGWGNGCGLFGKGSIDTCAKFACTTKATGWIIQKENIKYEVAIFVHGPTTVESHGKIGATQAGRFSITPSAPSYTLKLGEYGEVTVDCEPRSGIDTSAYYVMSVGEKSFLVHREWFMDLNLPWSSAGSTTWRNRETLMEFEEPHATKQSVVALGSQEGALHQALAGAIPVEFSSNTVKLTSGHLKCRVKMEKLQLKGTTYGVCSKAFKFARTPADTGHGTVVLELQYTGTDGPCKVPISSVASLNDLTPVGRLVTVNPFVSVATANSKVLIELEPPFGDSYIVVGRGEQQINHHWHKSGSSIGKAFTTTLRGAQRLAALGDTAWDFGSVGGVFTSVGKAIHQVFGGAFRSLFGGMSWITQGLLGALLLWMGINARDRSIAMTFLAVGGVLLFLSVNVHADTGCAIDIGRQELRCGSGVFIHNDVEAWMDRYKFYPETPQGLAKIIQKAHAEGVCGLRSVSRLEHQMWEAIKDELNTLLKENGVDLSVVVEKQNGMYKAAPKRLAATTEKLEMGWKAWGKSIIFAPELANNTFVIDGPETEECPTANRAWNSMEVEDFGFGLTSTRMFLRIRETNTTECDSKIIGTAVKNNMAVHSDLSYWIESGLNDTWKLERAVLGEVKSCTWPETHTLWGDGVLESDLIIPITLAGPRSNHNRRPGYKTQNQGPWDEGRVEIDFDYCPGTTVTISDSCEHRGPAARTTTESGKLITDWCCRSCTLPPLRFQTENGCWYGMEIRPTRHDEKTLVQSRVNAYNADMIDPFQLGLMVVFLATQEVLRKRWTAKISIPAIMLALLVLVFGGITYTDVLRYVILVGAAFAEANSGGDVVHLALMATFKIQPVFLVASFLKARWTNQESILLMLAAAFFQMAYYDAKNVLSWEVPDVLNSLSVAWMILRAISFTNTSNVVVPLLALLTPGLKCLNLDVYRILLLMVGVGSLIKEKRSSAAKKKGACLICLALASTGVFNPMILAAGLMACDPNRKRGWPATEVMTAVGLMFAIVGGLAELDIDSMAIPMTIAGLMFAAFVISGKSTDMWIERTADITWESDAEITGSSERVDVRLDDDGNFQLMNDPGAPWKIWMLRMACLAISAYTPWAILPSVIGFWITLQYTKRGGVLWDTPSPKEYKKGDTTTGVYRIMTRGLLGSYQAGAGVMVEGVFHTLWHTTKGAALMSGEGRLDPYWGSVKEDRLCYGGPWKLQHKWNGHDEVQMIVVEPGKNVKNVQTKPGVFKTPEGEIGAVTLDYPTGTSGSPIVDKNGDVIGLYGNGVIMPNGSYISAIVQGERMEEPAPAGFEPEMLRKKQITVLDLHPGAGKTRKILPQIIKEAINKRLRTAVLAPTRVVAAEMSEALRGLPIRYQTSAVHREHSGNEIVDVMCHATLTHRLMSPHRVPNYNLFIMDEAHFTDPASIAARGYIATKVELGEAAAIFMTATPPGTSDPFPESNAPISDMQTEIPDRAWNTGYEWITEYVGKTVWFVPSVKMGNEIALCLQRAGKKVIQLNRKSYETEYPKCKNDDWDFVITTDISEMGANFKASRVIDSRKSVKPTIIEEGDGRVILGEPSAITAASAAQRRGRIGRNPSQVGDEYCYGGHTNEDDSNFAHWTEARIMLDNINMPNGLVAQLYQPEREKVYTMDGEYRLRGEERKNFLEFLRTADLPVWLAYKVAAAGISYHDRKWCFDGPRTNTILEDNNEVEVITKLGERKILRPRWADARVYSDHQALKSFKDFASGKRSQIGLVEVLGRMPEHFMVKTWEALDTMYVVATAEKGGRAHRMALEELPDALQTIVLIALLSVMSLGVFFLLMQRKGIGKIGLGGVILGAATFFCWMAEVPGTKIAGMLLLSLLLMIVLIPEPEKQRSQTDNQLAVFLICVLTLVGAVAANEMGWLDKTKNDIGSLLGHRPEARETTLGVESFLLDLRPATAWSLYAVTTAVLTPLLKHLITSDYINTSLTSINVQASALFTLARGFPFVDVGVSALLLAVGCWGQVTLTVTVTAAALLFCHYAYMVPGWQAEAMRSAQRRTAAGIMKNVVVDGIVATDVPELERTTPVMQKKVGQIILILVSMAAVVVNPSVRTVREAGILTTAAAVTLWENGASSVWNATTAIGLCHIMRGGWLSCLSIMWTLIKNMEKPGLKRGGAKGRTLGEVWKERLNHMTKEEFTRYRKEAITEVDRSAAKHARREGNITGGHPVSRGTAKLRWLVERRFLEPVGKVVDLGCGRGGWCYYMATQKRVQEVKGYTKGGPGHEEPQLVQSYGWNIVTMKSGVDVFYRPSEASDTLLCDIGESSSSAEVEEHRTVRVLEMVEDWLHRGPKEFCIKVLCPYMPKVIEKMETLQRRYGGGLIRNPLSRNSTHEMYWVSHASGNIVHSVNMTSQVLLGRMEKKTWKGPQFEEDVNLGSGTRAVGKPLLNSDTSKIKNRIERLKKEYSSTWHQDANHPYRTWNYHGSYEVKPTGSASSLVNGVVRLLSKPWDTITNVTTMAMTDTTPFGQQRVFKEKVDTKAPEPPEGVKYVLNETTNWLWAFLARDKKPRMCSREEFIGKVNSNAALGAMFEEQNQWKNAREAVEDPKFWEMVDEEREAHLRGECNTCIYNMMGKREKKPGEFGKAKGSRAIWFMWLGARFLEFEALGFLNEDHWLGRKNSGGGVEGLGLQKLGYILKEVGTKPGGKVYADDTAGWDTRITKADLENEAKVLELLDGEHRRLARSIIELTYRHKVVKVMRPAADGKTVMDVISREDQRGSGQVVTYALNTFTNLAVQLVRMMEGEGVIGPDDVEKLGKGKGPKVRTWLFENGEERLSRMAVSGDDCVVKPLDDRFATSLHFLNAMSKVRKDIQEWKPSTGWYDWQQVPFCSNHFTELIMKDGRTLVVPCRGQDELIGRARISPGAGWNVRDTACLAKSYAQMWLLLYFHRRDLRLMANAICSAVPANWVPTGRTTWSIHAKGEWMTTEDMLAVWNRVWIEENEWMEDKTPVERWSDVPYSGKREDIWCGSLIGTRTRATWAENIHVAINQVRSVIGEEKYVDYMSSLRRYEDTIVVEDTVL
Sequence of Genome polyprotein (P06935 1371-1501 limits assumed): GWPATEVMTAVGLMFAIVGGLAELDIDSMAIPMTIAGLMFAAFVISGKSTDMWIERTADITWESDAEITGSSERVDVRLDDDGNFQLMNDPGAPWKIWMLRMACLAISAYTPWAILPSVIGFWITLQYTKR
Sequence of Genome polyprotein (P06935 1502-2120 limits assumed): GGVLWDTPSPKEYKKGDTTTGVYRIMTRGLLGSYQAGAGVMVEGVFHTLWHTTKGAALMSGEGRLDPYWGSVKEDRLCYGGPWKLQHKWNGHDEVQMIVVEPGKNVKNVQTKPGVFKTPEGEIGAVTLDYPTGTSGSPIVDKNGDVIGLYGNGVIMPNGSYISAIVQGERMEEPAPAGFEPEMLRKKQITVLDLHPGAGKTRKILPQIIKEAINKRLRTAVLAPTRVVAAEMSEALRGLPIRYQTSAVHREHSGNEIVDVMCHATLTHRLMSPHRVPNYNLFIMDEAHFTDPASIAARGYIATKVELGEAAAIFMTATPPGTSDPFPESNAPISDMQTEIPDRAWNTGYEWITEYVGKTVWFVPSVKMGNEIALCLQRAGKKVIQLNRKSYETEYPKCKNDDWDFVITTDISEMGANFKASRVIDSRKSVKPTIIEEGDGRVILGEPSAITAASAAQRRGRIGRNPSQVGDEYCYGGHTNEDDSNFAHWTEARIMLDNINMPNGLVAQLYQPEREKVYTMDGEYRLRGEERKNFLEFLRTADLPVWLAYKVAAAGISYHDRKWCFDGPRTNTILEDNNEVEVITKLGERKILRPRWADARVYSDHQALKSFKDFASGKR
Sequence of Coagulation factor X (Bos taurus) (P00743 41-180 limits assumed): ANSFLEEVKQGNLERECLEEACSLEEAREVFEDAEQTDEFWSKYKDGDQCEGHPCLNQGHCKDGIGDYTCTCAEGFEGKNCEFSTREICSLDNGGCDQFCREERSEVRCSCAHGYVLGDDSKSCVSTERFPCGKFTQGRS
Sequence of Coagulation factor X (Bos taurus) (P00743 234-492 limits assumed): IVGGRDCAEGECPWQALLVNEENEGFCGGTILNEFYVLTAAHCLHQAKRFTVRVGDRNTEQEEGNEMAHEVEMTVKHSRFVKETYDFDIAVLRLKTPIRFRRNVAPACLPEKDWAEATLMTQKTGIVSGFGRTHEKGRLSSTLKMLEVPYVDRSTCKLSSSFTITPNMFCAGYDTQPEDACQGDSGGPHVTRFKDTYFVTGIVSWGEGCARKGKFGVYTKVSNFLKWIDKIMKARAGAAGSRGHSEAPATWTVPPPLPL

SMILES	IC50 [1]	Ki [1]	further results
COc1cccc(CC(=O)N[C@@H](CCCCN)C(=O)N[C@@H](CCCCN)C(=O)N[C@H](C=O)CCCN=C(N)N)c1	60 nM	11 nM	
N=C(N)NCCC[C@@H](C=O)NC(=O)[C@H](CCCCN)NC(=O)[C@H](CCCCN)NC(=O)/C=C/c1ccccc1	580 nM	104 nM	inhibition [2]: > 80%
COc1ccc2ccc([C@H](C)C(=O)N[C@@H](CCCCN)C(=O)N[C@@H](CCCCN)C(=O)N[C@H](C=O)CCCNC(=N)N)cc2c1	112 nM	20 nM	inhibition [2]: > 80%
N=C(N)NCCC[C@@H](C=O)NC(=O)[C@H](CCCCN)NC(=O)[C@H](CCCCN)NC(=O)Cc1ccc(-c2ccccc2)cc1	32 nM	6 nM	inhibition [2]: > 80%
NCCCC[C@H](NC(=O)c1ccc2ccccc2c1)C(=O)N[C@@H](CCCCN)C(=O)N[C@H](C=O)CCCN=C(N)N	231 nM	41 nM	
N=C(N)NCCC[C@@H](C=O)NC(=O)[C@H](CCCCN)NC(=O)[C@H](CCCCN)NC(=O)COc1ccccc1	107 nM	19 nM	
COc1cccc(CC(=O)N[C@@H](CCCCN)C(=O)N[C@@H](CCCCN)C(=O)N[C@H](C=O)CCCNC(=N)N)c1			inhibition [2]: > 80%
N=C(N)NCCC[C@@H](C=O)NC(=O)[C@H](CCCCN)NC(=O)[C@H](CCCCN)NC(=O)c1ccc2ccccc2c1			inhibition [2]: > 80%
NCCCC[C@H](NC(=O)c1ccccc1)C(=O)N[C@@H](CCCCN)C(=O)N[C@H](C=O)CCCN=C(N)N (Bz-Lys-Lys-Arg-aldehyde)	271 nM	49 nM	
NCCCC[C@H](NC(=O)OCc1ccccc1)C(=O)N[C@@H](CCCCN)C(=O)N[C@H](C=O)CCCN=C(N)N (Cbz-Lys-Lys-Arg-aldehyde)	222 nM	40 nM	
N=C(N)NCCC[C@@H](C=O)NC(=O)[C@H](CCCCN)NC(=O)[C@H](CCCCN)NC(=O)c1ccccc1N (H-[2Abz]KKR-aldehyde)	891 nM	160 nM	
NCCCC[C@H](NC(=O)CCc1ccccc1)C(=O)N[C@@H](CCCCN)C(=O)N[C@H](C=O)CCCN=C(N)N (Hydrocinnamoyl-Lys-Lys-Arg-aldehyde)	454 nM	81 nM	
NCCCC[C@H](NC(=O)[C@H](CCCN=C(N)N)NC(=O)Cc1ccccc1)C(=O)N[C@H](C=O)CCCN=C(N)N (PhAc-Arg-Lys-Arg-aldehyde)	154 nM	28 nM	
N=C(N)NCCC[C@@H](C=O)NC(=O)[C@H](CCCNC(=N)N)NC(=O)[C@H](CCCCN)NC(=O)Cc1ccccc1 (PhAc-Lys-Arg-Arg-aldehyde)	325 nM	58 nM	
N=C(N)NCCC[C@@H](C=O)NC(=O)[C@H](CCCCN)NC(=O)[C@H](CCCCN)NC(=O)Cc1ccccc1 (PhAc-Lys-Lys-Arg-aldehyde)			inhibition [2]: > 80%; Activity [3]: Active; IC50 [4]: 1600 nM; inhibition [5]: 25%; inhibition [6]: 0%; inhibition [7]: 12%; inhibition [8]: 0%
NCCCC[C@H](NC(=O)Cc1ccccc1)C(=O)N[C@@H](CCCCN)C(=O)N[C@H](C=O)CCCN=C(N)N (PhAc-Lys-Lys-Arg-aldehyde)	51 nM	9 nM	Activity [9]: Non-toxic
NCCCC[C@H](NC(=O)Cc1ccccc1)C(=O)N[C@@H](CCCCN)C(=O)N[C@H](C=O)Cc1c[nH]c2ccccc12 (PhAc-Lys-Lys-Trp-aldehyde)	25700 nM	4600 nM	
N=C(N)NCCC[C@@H](C=O)NC(=O)[C@H](CCCNC(N)=O)NC(=O)[C@H](CCCCN)NC(=O)Cc1ccccc1 (PhAc-Lys-[Cit]-Arg-aldehyde)	11600 nM	2070 nM	
N=C(N)NCCC[C@@H](C=O)NC(=O)[C@H](CCCN)NC(=O)[C@H](CCCCN)NC(=O)Cc1ccccc1 (PhAc-Lys-[Orn]-Arg-aldehyde)	73 nM	13 nM	
N=C(N)NCCCC[C@H](NC(=O)[C@H](CCCCN)NC(=O)Cc1ccccc1)C(=O)N[C@H](C=O)CCCNC(=N)N (PhAc-Lys-[hArg]-Arg-aldehyde)	297 nM	53 nM	
N=C(N)NCCC[C@@H](C=O)NC(=O)[C@H](CCCCN)NC(=O)[C@H](CCCNC(N)=O)NC(=O)Cc1ccccc1 (PhAc-[Cit]-Lys-Arg-aldehyde)	619 nM	111 nM	
N=C(N)NCCC[C@@H](C=O)NC(=O)[C@H](CCCCN)NC(=O)[C@H](CCCN)NC(=O)Cc1ccccc1 (PhAc-[Orn]-Lys-Arg-aldehyde)	255 nM	46 nM	
N=C(N)NCCCC[C@H](NC(=O)Cc1ccccc1)C(=O)N[C@@H](CCCCN)C(=O)N[C@H](C=O)CCCNC(=N)N (PhAc-[hArg]-Lys-Arg-aldehyde)	254 nM	44 nM	
N=C(N)NCCC[C@@H](C=O)NC(=O)[C@H](CCCCN)NC(=O)[C@H](CCCCN)NC(=O)NCc1ccccc1 ({NHBn-CO}-Lys-Lys-Arg-aldehyde)	146 nM	26 nM	inhibition [2]: > 80%
